Screens: PubChem, The Scripps Research Institute Molecular Screening Center
An excerpt weighted towards active compounds, which were near 2.5% of everything screened.
PRMT1 inh: PRMT1 methyltransferase inhibitors, primary screen, biochemical, fluorescence polarization; Protein arginine N-methyltransferase 1 (Homo sapiens), Q99873; recombinant PRMT1, activity-based probe fluorescence polarization; inhibition, % at 2.79 µM; actives 1.3% (n = 370,000);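 active means inhibition above about 21% made by adding two undisclosed values, limit read from the data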
SIAE inh: human SIAE inhibitors, primary screen, biochemical, fluorescence polarization, FP-Rh probe, 1536-well HTS | Sialate O-acetylesterase (Homo sapiens), Q9HAT2 | SIAE FP-Rh probe binding | inhibition, % at 9.66 µM | actives 0.69% (n = 370,000) | AID 1053197, 2014;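 active means inhibition above a cutoff: mean of compounds within the control limits plus 3 SD of those, cut at about 17% in these data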
TCR-CD3 inh: inhibitors of human TCR-CD3 interaction, primary screen, biochemical, fluorescence, TAMRA-labeled TCR probe | inhibition, % at 9.4 µM | AID 651800, 2012 | T-cell receptor (TCR) | actives 0.37% (n = 360,000); in the data active means inhibition above about 19%;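 further: recombinant mutant TCR 2C K166C tagged with TAMRA read by polarization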
HTRA1 inhibitor: HTRA1 serine protease inhibitors, primary screen, biochemical, fluorescence polarization, HTS | recombinant HTRA1, FP-rhodamine activity-based probe | inhibition, % at 5.96 µM | actives 0.5% (n = 340,000); in the data active means inhibition above about 36%
Target sequence (Q92743 whole entry, looked up): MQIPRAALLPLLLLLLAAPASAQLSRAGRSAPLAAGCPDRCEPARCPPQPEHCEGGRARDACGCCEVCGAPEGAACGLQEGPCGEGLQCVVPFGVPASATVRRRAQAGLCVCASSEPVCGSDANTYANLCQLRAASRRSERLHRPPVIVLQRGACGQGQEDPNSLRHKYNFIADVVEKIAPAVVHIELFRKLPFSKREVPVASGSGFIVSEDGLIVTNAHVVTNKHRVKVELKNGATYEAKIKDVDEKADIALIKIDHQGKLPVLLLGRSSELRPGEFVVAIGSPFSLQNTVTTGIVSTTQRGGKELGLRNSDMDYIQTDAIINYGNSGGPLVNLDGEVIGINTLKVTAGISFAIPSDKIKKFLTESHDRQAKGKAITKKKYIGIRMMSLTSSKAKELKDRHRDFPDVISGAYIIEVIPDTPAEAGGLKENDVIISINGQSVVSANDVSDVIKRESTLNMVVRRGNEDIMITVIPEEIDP
mABHD4 FP: ABHD4 inhibitors, primary screen, biochemical, fluorescence polarization, mouse | AID 720543, 2013 | actives 0.54% (n = 370,000) | (Lyso)-N-acylphosphatidylethanolamine lipase (Mus musculus), Q8VD66 | inhibition, % at 8.92 µM | purified mABHD4, FP-Rh probe fluorescence polarization;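 active means inhibition exceeding the mean over every tested compound plus 3 SD, cut at about 30% in these data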
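Assay system: Wild-type mouse ABHD4 protein | Medium: HEPES pH 7.0 buffer, 150 mM NaCl, 0.01% Pluronic F-127 | Incubation: Enzyme–compound pre-incubation 45 min, then probe 60 min, both 25 °C | Technique: Fluorescence polarization with parallel and perpendicular emission, 525/598 nm | Evaluation: % inhibition of FP-Rh probe binding versus controls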
ABHD4 confirm: ABHD4 inhibitors, retest, confirmation, biochemical, fluorescence polarization, mouse; shares compounds with mABHD4 FP; purified mABHD4, FP-Rh probe fluorescence polarization; actives 55% (n = 1,800); AID 720658, 2013; inhibition, % at 8.92 µM;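 active means mean inhibition across replicates above the hit cutoff set in the primary screen, cut at about 30% in these data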
Of the large screens only hits and unclear results are named; the others gave an inactive call (follow-up assays come after a bar, where shown); ! = a repeat was not active.

NC(N)=N/N=C(\N=Nc1ccccc1)c1ccc(Cl)cc1	mABHD4 FP 43.7 | ABHD4 confirm 55.0
O=C(O)c1cccc(-c2ccc(/C=N/Nc3ccc([N+](=O)[O-])cc3)o2)c1	mABHD4 FP 39 | ABHD4 confirm 53
O=[N+]([O-])c1ccc(/C=N/Nc2nc(N3CCCCC3)nc(N3CCCCC3)n2)o1	mABHD4 FP 54 | ABHD4 confirm 55
COc1cc([N+](=O)[O-])cc(/C=N/NC(=O)C(C)Nc2cccc3ccccc23)c1O (centres undefined)	mABHD4 FP 33.3 | ABHD4 confirm 38.9
COc1ccc(NC(=O)C(c2cc3c(cc2[N+](=O)[O-])OCO3)N(C)C)cc1 (centres undefined)	mABHD4 FP 70 | ABHD4 confirm inactive
CC(C)C[C@@H]1CN=C(N)N1C[C@@H]1CCCN1C[C@@H](C(C)C)N1C[C@@H](Cc2ccccc2)N(CCc2ccc(Cl)c(Cl)c2)C1=N	mABHD4 FP 34.1 | ABHD4 confirm inactive
C/C(=N\Nc1nc2ccccc2s1)c1ccc(Br)s1	mABHD4 FP 33 | ABHD4 confirm inactive
N#CCC(=O)NNc1c([N+](=O)[O-])cc(C(F)(F)F)cc1[N+](=O)[O-]	mABHD4 FP 42.6 (no result: HTRA1 inhibitor) | ABHD4 confirm inactive
CCCCOCCCNC(=O)C[C@H]1C[C@@]2(C(=O)OC)C(=C[C@H](COCc3ccccc3)O[C@@H]2C)N(CCc2ccc(OC)c(OC)c2)C1=O	none (no result: TCR-CD3 inh, HTRA1 inhibitor)
Nc1cccc2[nH]c(=O)c3ccccc3c12	mABHD4 FP 31 | ABHD4 confirm inactive
CCOC(=O)c1c(NC(=O)C2C3C=CC(C3)C2C(=O)O)sc2c1CC(C)CC2 (centres undefined)	none
Cc1ccc(Nc2nc(NCc3ccco3)c3ccccc3n2)cc1	mABHD4 FP 36 | ABHD4 confirm 41
COc1ccc(OC)c(N2Cc3cc(C)c(C)cc3C2)c1	mABHD4 FP 30.2 | ABHD4 confirm 35.8
O=C(NCc1ccccc1)C(c1cccs1)N(C(=O)c1csnn1)C1CC1 (centres undefined)	none
CC(C)c1ccc(/C=C2\SC(N3CCOCC3)=NC2=O)cc1	none
COC(=O)[C@@H](Cc1c[nH]c2ccccc12)NCc1ccc(B(O)O)cc1	mABHD4 FP 71.8 | ABHD4 confirm 64.4
C[C@@H]1COc2cc(Br)ccc2S(=O)(=O)N1Cc1cn(CC2CCCCC2)nn1	none (no result: TCR-CD3 inh, HTRA1 inhibitor)
Cc1ccccc1N1C(=O)C(Cl)=C(N2CCOCC2)C1=O	none
COc1ccc(/C=N/Nc2nc(NCc3ccco3)nc(Nc3ccc(OC)cc3)n2)cc1	none
CC1(C)CC(=O)C=C(Nc2ccc(C(=O)O)c(O)c2)C1	mABHD4 FP 32.4 | ABHD4 confirm inactive
NC1=C(Br)C(=O)c2ncccc2C1=O	none
O=C(O)c1ccc(N/N=C/c2ccc(-c3cccc(Cl)c3)o2)cc1	mABHD4 FP 50 | ABHD4 confirm 65
CC1CC(=O)N(c2ccc(C(C)C)cc2)C(=O)C1	none
O=S1(=O)C=CCN1Cc1cn(Cc2cccc(C(F)(F)F)c2)nn1	none (no result: TCR-CD3 inh, HTRA1 inhibitor)
Nc1ncnc2[nH]c(=S)[nH]c12	none
CC(=O)Nc1ccc(S(=O)(=O)Nc2nc3ccccc3nc2Nc2ccc(C(=O)O)c(O)c2)cc1	mABHD4 FP 42.6 | ABHD4 confirm 43.1
CCOC(=O)CSc1nc(Cc2ccccc2)nc2ccccc12	none
CCCCCC[C@@H](CN(CCCC)S(C)(=O)=O)c1ccccc1	none (no result: TCR-CD3 inh, HTRA1 inhibitor)
COc1cc(/C=C2\SC(=O)N(CC(=O)Nc3cccc(C)c3)C2=O)cc([N+](=O)[O-])c1O	mABHD4 FP 31 (no result: HTRA1 inhibitor) | ABHD4 confirm 80
O=C(NC1CCCCCCC1)c1ccccc1O	none
C[C@H]1[C@@H](OC(=O)NCc2ccc(Cl)cc2)CC[C@@]23CCCN2C(=O)CCC[C@@H]13	none (no result: TCR-CD3 inh, HTRA1 inhibitor)
CCN(CC)C(=O)CC[C@@H]1CC[C@]2(CCCN(S(C)(=O)=O)C2)O1	none (no result: TCR-CD3 inh, HTRA1 inhibitor)
OCC[C@H]1C[C@@H](O)[C@H](O)[C@]2(OCCc3ccccc32)O1	mABHD4 FP 35 | ABHD4 confirm inactive
O=C(Nc1ccccc1Oc1ccccc1)c1cc([N+](=O)[O-])ccc1Cl	none
COC(=O)c1ccc2nc(-c3ccc(C)cc3)c(Cc3ccc(C)cc3)n2c1	none (no result: HTRA1 inhibitor)
CCOC(=O)NC(=O)/C(C#N)=C\Nc1sccc1C(=O)OC	PRMT1 inh 56, mABHD4 FP 63 | ABHD4 confirm inactive
COc1ccc(-c2cc(=O)c3cccc(CC(=O)O)c3o2)cc1	none (no result: HTRA1 inhibitor)
COc1ccc(-c2c(C(=O)c3ccccc3)[nH]c(N)c2C(=O)c2c[nH]c3ccccc23)cc1OC	none (no result: TCR-CD3 inh, HTRA1 inhibitor)
C/C(=N\NC(=O)c1ccccc1)c1ccc(N2CCOCC2)cc1	mABHD4 FP 71 | ABHD4 confirm inactive
O=c1c(O[C@H]2O[C@@H](CO)[C@H](O)[C@@H](O)[C@@H]2O)c(-c2ccc(O)cc2)oc2cc(O)cc(O)c12	none
CC(C)N1CCCCC(NC(=O)c2ccc(Cl)cc2Cl)C1=O (centres undefined)	none (no result: TCR-CD3 inh, HTRA1 inhibitor)
NNC(=O)CSc1c(-c2ccccc2)c2cc(Cl)ccc2[nH]c1=O	none
c1ccc2sc(NN=C3CCCCCC3)nc2c1	mABHD4 FP 36 | ABHD4 confirm 30
COc1ccc(C2=NN(c3ccc(C(=O)O)cc3)C(c3ccc(OC)c(OC)c3)C2)cc1 (centres undefined)	mABHD4 FP 69 | ABHD4 confirm 78
O=C(O[C@H]1CC[C@@]23CCCN2C(=O)CCC[C@H]3C1)N1CCOCC1	none (no result: TCR-CD3 inh, HTRA1 inhibitor)
COc1cccc(C2CC(c3cccc(NS(C)(=O)=O)c3)=NN2C(=O)c2ccccc2)c1OC (centres undefined)	mABHD4 FP 34.3 | ABHD4 confirm 30.9
COc1ccc(CN2CCC(N3CC(C)OC(C)C3)CC2)c(OC)c1OC (centres undefined)	mABHD4 FP 32 | ABHD4 confirm inactive
C=CCNc1cccc2c1S(=O)(=O)N[C@H](Cc1ccccc1)CO2	none (no result: HTRA1 inhibitor)
COc1ccc(-c2csc(NS(=O)(=O)c3ccc([N+](=O)[O-])cc3)n2)cc1	mABHD4 FP 37 | ABHD4 confirm 34
CCS(=O)(=O)Nc1ccc2c(c1)C(=O)N(C)[C@@H]1CC[C@H](CC(=O)NCCOC)O[C@H]1CO2	none (no result: TCR-CD3 inh, HTRA1 inhibitor)
CCOc1ccccc1C1C(C(N)=O)=C(C)Nc2nc(CCCO)nn21 (centres undefined)	mABHD4 FP 31.3 | ABHD4 confirm inactive
CCCCOc1cc(NCc2ccccc2)c2ncn(C(C)C)c2c1	mABHD4 FP 37 | ABHD4 confirm 91
CCC(c1nnc(SCC(=O)NCC2CCCO2)n1Cc1ccccc1)N(C)C (centres undefined)	none
